TCR CD3 inh = human TCR-CD3 binding inhibition; 0.37% of 360,000 active; TAMRA-labeled TCR probe fluorescence, biochemical; inhibition, % at 9.4 µM; AID 651800; in the data active = inhibition above about 19%;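 note: recombinant mutant TCR 2C K166C tagged with TAMRA read by polarization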
Tn6 DDE FP = disrupts Tn6 cyclic peptide binding to fibrin D-Dimer-E complex | P02675 | Fibrin DD(E) TRITC-Tn6 fluorescence polarization displacement | inhibition, % at 8.3 µM | 0.21% of 370,000 active;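 active = inhibition above a per-campaign cutoff: mean of compounds within control limits plus 3 SD, cut at about 15% in these data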
Target sequence (P02675 whole entry, looked up): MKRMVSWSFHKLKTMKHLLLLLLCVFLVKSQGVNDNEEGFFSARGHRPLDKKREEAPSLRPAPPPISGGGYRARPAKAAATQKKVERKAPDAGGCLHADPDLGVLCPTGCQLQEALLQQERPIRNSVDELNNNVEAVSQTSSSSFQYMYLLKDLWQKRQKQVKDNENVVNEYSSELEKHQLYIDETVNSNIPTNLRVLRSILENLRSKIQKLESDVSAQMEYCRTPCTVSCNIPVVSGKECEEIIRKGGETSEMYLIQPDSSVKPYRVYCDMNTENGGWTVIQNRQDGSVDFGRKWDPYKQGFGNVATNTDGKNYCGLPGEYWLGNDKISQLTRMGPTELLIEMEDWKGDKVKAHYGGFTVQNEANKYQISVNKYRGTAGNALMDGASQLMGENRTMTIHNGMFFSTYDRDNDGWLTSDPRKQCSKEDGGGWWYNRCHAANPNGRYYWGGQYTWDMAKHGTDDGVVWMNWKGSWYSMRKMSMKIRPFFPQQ
Tn7 DDE FP = DD(E)-Tn7 binding inhibition, primary FP screen; P02675; FP displacement of FITC-Tn7 peptide from fibrin DD(E); 0% = median of compound wells per plate; inhibition, % at 8.3 µM; 0.13% of 370,000 active;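 active = inhibition above the mean of compounds falling within the control limits plus 3 SD of them, cut at about 14% in these data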
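Assay system: Human clot-derived fibrin DD(E) complex | Buffer or medium: Tris/NaCl/CaCl2 buffer, pH 7.8 | Repeats: One replicate per compound | Benchmarks: Aha-Tn7 high control | Measure: % inhibition scaled between sample-field median and high-control FP | Schedule: 10 min plus 3 h, room temperature | Signal: Fluorescence polarization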
mABHD4 FP = inhibitors of mouse ABHD4; purified mABHD4, FP-Rh probe fluorescence polarization; inhibition, % at 8.92 µM; 0.54% of 370,000 active; AID 720543;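 active = inhibition exceeding the mean over every tested compound plus 3 SD, cut at about 30% in these data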
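Assay system: mouse ABHD4 enzyme, wild type / Also added: fluorescent activity-based probe FP-Rh / Doses: single nominal dose of 8.92 µM, 0.89% DMSO final / Timing: 45 min compound pre-incubation plus 60 min probe step, 25 °C / Signal: FP readout, ex 525 nm / em 598 nm / Control set: S159A mutant/DMSO as 100%, compound-well median as 0%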
HTRA1 inh = blocks human HTRA1 serine peptidase. Q92743. recombinant HTRA1, FP-rhodamine activity-based probe, fluorescence polarization. 0.5% of 340,000 active. inhibition, % at 5.96 µM. AID 504803; in the data active = inhibition above about 36%
HTRA1 inh conf = HTRA1 (human) inhibition, confirmation | 66% of 1,600 active | recombinant HTRA1, FP-rhodamine activity-based probe, fluorescence polarization | shares compounds with HTRA1 inh | inhibition, % at 5.96 µM | AID 540248;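 active = mean inhibition over three repeats above a set limit taken from the earlier primary screen, cut at about 37% in these data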;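 note: inhibitors block probe binding so polarization drops and inhibition rises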
Of the large screens only hits and unclear results are named; the others gave an inactive call (follow-up assays come after a bar, where shown). A selection: hits, their analogues and other compounds. The true share with any hit is near 1.3%.

COc1ccc(Cl)cc1C(=O)NC(=S)Nc1nc(C)cc(C)n1	none
COC(=O)c1cc(C#N)c(Oc2ccccc2)nc1C	none
COC(=O)CCC(=O)OC1(C)C(=O)C2=CN(c3ccc(OC)cc3)C(c3ccc(OC)cc3)=CC2=C(Br)C1=O (stereo unspecified)	HTRA1 inh 53 (no result: TCR CD3 inh, Tn6 DDE FP, Tn7 DDE FP, mABHD4 FP) | HTRA1 inh conf 63
O=S1(=O)Nc2c(ccc3cccnc23)-c2ccccc21	HTRA1 inh 36 (no result: TCR CD3 inh, Tn6 DDE FP, Tn7 DDE FP, mABHD4 FP) | HTRA1 inh conf inactive
O=C(Oc1ccc(/C=N/NC(=O)c2ccccc2O)cc1)c1ccccc1	HTRA1 inh 41 | HTRA1 inh conf inactive
COC(=O)C1=NN(C(=O)c2cccc(Br)c2)C(O)(c2ccc(Cl)cc2)C1 (stereo unspecified)	HTRA1 inh 66 | HTRA1 inh conf 65
CCOc1ccc2nc3cc(N=Nc4ccc(N)nc4N)ccc3c(N)c2c1	HTRA1 inh 47 (no result: TCR CD3 inh, Tn6 DDE FP, Tn7 DDE FP, mABHD4 FP) | HTRA1 inh conf 70
CN(C)c1ccc(C=c2c3ccccc3n3c2c2ccccc2[n+]3C)cc1	TCR CD3 inh 31, mABHD4 FP 58, HTRA1 inh 87 | HTRA1 inh conf 90
CC1=NN(c2ccc(C(=O)O)cc2)C(=O)/C1=C\c1ccc(OC(=O)c2cccs2)cc1	HTRA1 inh 39 | HTRA1 inh conf inactive
CCOC(=O)c1cc(CC)sc1NC(=O)Cc1ccccc1	none
CCOc1ccc(CCNC(=O)C2CCN(S(=O)(=O)c3ccc(C)cc3)CC2)cc1OCC	none
COc1ccc(-c2cnc3c(NC=O)cc(-c4ccoc4)cn23)cc1OC	none (no result: HTRA1 inh)
O=C(CSc1nnc(C2COc3ccccc3O2)o1)Nc1ccc(F)cc1Cl (stereo unspecified)	none
Cc1c(Cl)cccc1NC(=O)C1CC2CCC1C2 (stereo unspecified)	none (no result: HTRA1 inh)
Nc1ccc(C(=O)N/N=C\c2cc(N=Nc3cccc4ccccc34)ccc2O)cc1	HTRA1 inh 56 | HTRA1 inh conf 91
COc1ccc(C(NC(C)=O)c2cc(Cl)c3cccnc3c2O)cc1OC (stereo unspecified)	HTRA1 inh 42 | HTRA1 inh conf 56
COc1ccc(N=Nc2ccc(N)nc2N)cc1	none
Clc1ccc2c(N/N=C/c3ccccc3Br)ccnc2c1	none
CC(C)(C)c1ccc(O)c(N=Cc2cc(Br)ccc2O)c1	HTRA1 inh 41 | HTRA1 inh conf 42
Nc1c(N(Cc2ccccc2)C(=O)CCc2ccccc2)c(=O)[nH]c(=O)n1Cc1ccccc1	none
COCCN=c1scc(-c2cccs2)n1/N=C/c1ccc(O)c(O)c1O	mABHD4 FP 55, HTRA1 inh 79 | HTRA1 inh conf 67
CCCC(=O)NC(c1ccc(C)cc1)c1ccc2cccnc2c1O (stereo unspecified)	HTRA1 inh 45 (no result: TCR CD3 inh, Tn6 DDE FP, Tn7 DDE FP, mABHD4 FP) | HTRA1 inh conf 58
CCOc1ccc(C(C)=O)cc1CSc1nc2nc(C)cc(C)n2n1	none
COc1ccc(-n2nnnc2SCC(=O)c2ccc(O)c(O)c2)cc1	HTRA1 inh 46 | HTRA1 inh conf 61
O=C(C1CCN(c2nc(-c3ccc(Br)cc3)cs2)CC1)N1CCNCC1	none (no result: TCR CD3 inh, HTRA1 inh)
CCc1ccc(C(=O)/C=C2\Sc3ccccc3NC2=O)cc1	HTRA1 inh 59 | HTRA1 inh conf 93
COc1cccc(-c2cc(C(F)(F)F)nc(-n3cc(C)cn3)n2)c1	none
COc1ccccc1-c1sc2ccccc2c1-c1ccc(O)cc1	none
Oc1cccc2ccc(/C=C/c3ccccc3Br)nc12	HTRA1 inh 52 | HTRA1 inh conf 45
CCC(C)Nc1ccc(NC(C)CC)cc1 (stereo unspecified)	HTRA1 inh 67 (no result: TCR CD3 inh, Tn6 DDE FP, Tn7 DDE FP, mABHD4 FP) | HTRA1 inh conf 75
CCOC(=O)C1C(=O)NC(C(=O)OCC)(C(=O)OCC)C1CC (stereo unspecified)	none
C=CCN1C=C2C(=O)C(C)(OC(=O)CCC(=O)OC)C(=O)C(Br)=C2C=C1c1ccc(OC)cc1 (stereo unspecified)	HTRA1 inh 63 (no result: TCR CD3 inh, Tn6 DDE FP, Tn7 DDE FP, mABHD4 FP) | HTRA1 inh conf 43
Cc1cc(C(=O)N/N=C/c2ccc([N+](=O)[O-])s2)c2ccccc2n1	HTRA1 inh 47 | HTRA1 inh conf inactive
Oc1ccc(CN2CCc3ccccc3C2)c2cccnc12	HTRA1 inh 59 | HTRA1 inh conf 65
CCCC(=O)NC(c1ccc2c(c1)OCO2)c1cc(Cl)c2cccnc2c1O (stereo unspecified)	HTRA1 inh 62 (no result: TCR CD3 inh, Tn6 DDE FP, Tn7 DDE FP, mABHD4 FP) | HTRA1 inh conf 59
CCOc1ccc(-n2c(SCC(=O)Nc3cc(OC)c([N+](=O)[O-])cc3C)nc3ccccc32)cc1	none
O=C(N/N=C/c1c(O)n(-c2ccccc2Cl)c(=O)c2ccccc12)c1cccnc1	none
CC(C)Cn1c(/C=N/Nc2nc3ccccc3[nH]2)nc2ccccc21	none
Cc1ccc(F)cc1C(=O)N1CCCC(c2cc(C(=O)Nc3ccccc3)no2)C1 (stereo unspecified)	none (no result: HTRA1 inh)
CCN(C(=O)COC(=O)c1cnc(C)cn1)C1CCCCC1	none
CCCC(=O)NC(c1cccc([N+](=O)[O-])c1)c1ccc2cccnc2c1O (stereo unspecified)	none
O=C(CNc1cccc2ccccc12)N/N=C/c1ccc[nH]1	none
COC(=O)CCC(=O)OC1(C)C(=O)C2=CN(C3CCCC3)C(c3ccc(OC)cc3)=CC2=C(Br)C1=O (stereo unspecified)	HTRA1 inh 61 | HTRA1 inh conf 52
Cc1c(OC(C(=O)O)c2ccccc2)ccc2c3c(c(=O)oc12)CCC3 (stereo unspecified)	none
N=C1S/C(=C\c2ccco2)C(=O)N1c1nccs1	none
O=C1C=CC(=O)N1c1ccc2ccccc2c1	none
O=[N+]([O-])c1cc2c(cc1C=Nc1ccccc1)OCO2	HTRA1 inh 51 (no result: TCR CD3 inh, Tn6 DDE FP, Tn7 DDE FP, mABHD4 FP) | HTRA1 inh conf inactive
Nc1nc(-c2ccccn2)nc(N)c1Cc1ccc(Cl)cc1Cl	HTRA1 inh 39 | HTRA1 inh conf inactive
COc1ccccc1N1CCN(Cc2cc(Br)c(O)c3ncccc23)CC1	HTRA1 inh 55 | HTRA1 inh conf 82
O=C(COc1cccnc1[N+](=O)[O-])N1CCN(C(=O)c2ccco2)CC1	none
CCn1cc(C=O)c2cc(S(=O)(=O)N3CCOCC3)ccc21	none
COc1ccccc1NC(=O)c1ccccc1Nc1ccccc1	none
O=C1/C(=C\c2cccc(O)c2O)SC(=S)N1Cc1ccccc1	HTRA1 inh 54 | HTRA1 inh conf 65
CCOC(=O)C1CCN(C(=O)CC(NS(=O)(=O)c2ccc(OC)cc2)C(C)C)CC1 (stereo unspecified)	none (no result: TCR CD3 inh, Tn6 DDE FP, Tn7 DDE FP, mABHD4 FP)
O=C(N/N=C1/CCSC1)c1cc(Br)ccc1O	HTRA1 inh 45 | HTRA1 inh conf inactive
CN=CC1=C(O)c2ccccc2C1=O	none
COc1ccc(C(=O)C2CCN(C(=O)c3ccco3)CC2)cc1	none
